Measured values taken from ChEMBL document CHEMBL3877325, “Novel salicylanilides from 4,5-dihalogenated salicylic acids: Synthesis, antimicrobial activity and cytotoxicity” (Bioorg Med Chem, 2017).
Converted amounts (≈) assume the structure as drawn.

Columns and labels:
Mycobacterium kansasii [1] = assay: Antimycobacterial activity against Mycobacterium kansasii isolate 6509/96 after 7 days by micromethod; assay type: functional; details: isolate 6509/96, 168 h
Procedure, shortened: (§1)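 MIC in Šula's semisynthetic medium at 37 °C, read after 7, 14 and 21 days. Inoculum is strain dilution 10^-4; 235/80 is a collection strain and 6509/96 a clinical isolate. Compounds are added as DMSO solutions at 500, 250, 125, 62.5, 32, 16, 8, 4, 2, 1 and 0.5 µM. INH (in sterile water) and PAS are the reference drugs.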

[2] = Cytotoxicity against human HepG2 cells assessed as reduction in cell viability after 24 hrs by MTS assay; assay type: toxicity, cell-based
Procedure, shortened: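 HepG2 cells (passages 33-37) are grown in MEM with 10% FBS, L-glutamine and non-essential amino acids. They are seeded at 1 × 10^4 cells/well and treated next day with 0.1-100 µM in triplicate for 24 h at 37 °C, 5% CO2. MTS reagent is added for 2 h and A490 read.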

Mycobacterium avium [3] = assay: Antimycobacterial activity against Mycobacterium avium My 330/80 after 21 days by micromethod; assay type: functional; details: My 330/80, 504 h
Procedure, shortened: (§2)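 M. avium My 330/80 (collection strain) inoculated at 10^-5 dilution into Šula's semisynthetic medium. Compounds added from DMSO solutions at 500, 250, 125, 62.5, 32, 16, 8, 4, 2, 1 and 0.5 µM. MIC determined by micromethod at 37 °C, read after 14 and 21 days.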

Mycobacterium kansasii [4] = assay: Antimycobacterial activity against Mycobacterium kansasii isolate 235/80 after 14 days by micromethod; assay type: functional; details: isolate 235/80, 336 h; procedure, shortened: as §1
[5] = system: Mycobacterium tuberculosis; assay: Antimycobacterial activity against Mycobacterium tuberculosis H37Rv My 331/88 after 21 days by micromethod; assay type: functional; details: H37Rv My 331/88, 504 h
Procedure, shortened: (§3)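 MIC micromethod in Šula's semisynthetic medium at 37 °C, read after 14 and 21 days. Compounds added as DMSO solutions at 500 down to 0.5 µM (twofold-type series: 500, 250, 125, 62.5, 32, 16, 8, 4, 2, 1, 0.5 µM). Isoniazid standard given in sterile water.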

Mycobacterium kansasii [6] = assay: Antimycobacterial activity against Mycobacterium kansasii isolate 235/80 after 7 days by micromethod; assay type: functional; details: isolate 235/80, 168 h; procedure, shortened: as §1
Mycobacterium avium [7] = assay: Antimycobacterial activity against Mycobacterium avium My 330/80 after 14 days by micromethod; assay type: functional; details: My 330/80, 336 h; procedure, shortened: as §2
Mycobacterium kansasii [8] = assay: Antimycobacterial activity against Mycobacterium kansasii isolate 6509/96 after 14 days by micromethod; assay type: functional; details: isolate 6509/96, 336 h; procedure, shortened: as §1
Mycobacterium kansasii [9] = assay: Antimycobacterial activity against Mycobacterium kansasii isolate 6509/96 after 21 days by micromethod; assay type: functional; details: isolate 6509/96, 504 h; procedure, shortened: as §1
Mycobacterium kansasii [10] = assay: Antimycobacterial activity against Mycobacterium kansasii isolate 235/80 after 21 days by micromethod; assay type: functional; details: isolate 235/80, 504 h; procedure, shortened: as §1
[11] = system: Mycobacterium tuberculosis; assay: Antimycobacterial activity against Mycobacterium tuberculosis H37Rv My 331/88 after 14 days by micromethod; assay type: functional; details: H37Rv My 331/88, 336 h; procedure, shortened: as §3
[12] = Selectivity index, ratio of IC50 for human HepG2 cells to MIC for Mycobacterium tuberculosis H37Rv after 21 days; assay type: toxicity, cell-based; details: HepG2 cells versus Mycobacterium tuberculosis H37Rv, read-out: Selectivity Index
Procedure, shortened: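 HepG2 cells (passages 33-37) seeded at 1 × 10^4 per well and treated next day with 0.1–100 µM in triplicate. After 24 h at 37 °C, 5% CO2, MTS reagent added for 2 h and absorbance read at 490 nm. IC50 taken from viability relative to untreated control, then divided by the 21-day H37Rv MIC.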

## O=C(Nc1ccc(Br)cc1)c1cc(Cl)c(Cl)cc1O
Mycobacterium kansasii [1]
  MIC: 8 µM (≈ 2.89 µg/mL)
[2]
  IC50 at 24 h: 21.4 µM
Mycobacterium avium [3]
  MIC: 32 µM (≈ 11.6 µg/mL)
Mycobacterium kansasii [4]
  MIC: 8 µM (≈ 2.89 µg/mL)
[5]
  MIC: 4 µM (≈ 1.44 µg/mL)
Mycobacterium kansasii [6]
  MIC: 8 µM (≈ 2.89 µg/mL)
Mycobacterium avium [7]
  MIC: 32 µM (≈ 11.6 µg/mL)
Mycobacterium kansasii [8]
  MIC: 8 µM (≈ 2.89 µg/mL)
Mycobacterium kansasii [9]
  MIC: 8 µM (≈ 2.89 µg/mL)
Mycobacterium kansasii [10]
  MIC: 8 µM (≈ 2.89 µg/mL)
[11]
  MIC: 2 µM (≈ 0.722 µg/mL)
[12]
  selectivity ratio at 504 h: 5.35

## O=C(Nc1cc(C(F)(F)F)cc(C(F)(F)F)c1)c1cc(Br)c(Cl)cc1O
Mycobacterium kansasii [1]
  MIC: 8 µM (≈ 3.7 µg/mL)
[2]
  IC50 at 24 h: 5.07 µM
Mycobacterium avium [3]
  MIC: 32 µM (≈ 14.8 µg/mL)
Mycobacterium kansasii [4]
  MIC: 8 µM (≈ 3.7 µg/mL)
[5]
  MIC: 4 µM (≈ 1.85 µg/mL)
Mycobacterium kansasii [6]
  MIC: 8 µM (≈ 3.7 µg/mL)
Mycobacterium avium [7]
  MIC: 16 µM (≈ 7.4 µg/mL)
Mycobacterium kansasii [8]
  MIC: 8 µM (≈ 3.7 µg/mL)
Mycobacterium kansasii [9]
  MIC: 8 µM (≈ 3.7 µg/mL)
Mycobacterium kansasii [10]
  MIC: 8 µM (≈ 3.7 µg/mL)
[11]
  MIC: 2 µM (≈ 0.925 µg/mL)
[12]
  selectivity ratio at 504 h: 1.27

## O=C(Nc1ccc(Cl)c(Cl)c1)c1cc(Br)c(Cl)cc1O
Mycobacterium kansasii [1]
  MIC: 8 µM (≈ 3.16 µg/mL)
[2]
  IC50 at 24 h: 7.65 µM
Mycobacterium avium [3]
  MIC: 125 µM (≈ 49.4 µg/mL)
Mycobacterium kansasii [4]
  MIC: 8 µM (≈ 3.16 µg/mL)
[5]
  MIC: 4 µM (≈ 1.58 µg/mL)
Mycobacterium kansasii [6]
  MIC: 8 µM (≈ 3.16 µg/mL)
Mycobacterium avium [7]
  MIC: 125 µM (≈ 49.4 µg/mL)
Mycobacterium kansasii [8]
  MIC: 8 µM (≈ 3.16 µg/mL)
Mycobacterium kansasii [9]
  MIC: 8 µM (≈ 3.16 µg/mL)
Mycobacterium kansasii [10]
  MIC: 8 µM (≈ 3.16 µg/mL)
[11]
  MIC: 2 µM (≈ 0.791 µg/mL)
[12]
  selectivity ratio at 504 h: 1.91

## O=C(Nc1ccc(C(F)(F)F)cc1)c1cc(Br)c(Cl)cc1O
Mycobacterium kansasii [1]
  MIC: 4 µM (≈ 1.58 µg/mL)
[2]
  IC50 at 24 h: 11 µM
Mycobacterium avium [3]
  MIC: 62.5 µM (≈ 24.7 µg/mL)
Mycobacterium kansasii [4]
  MIC: 4 µM (≈ 1.58 µg/mL)
[5]
  MIC: 2 µM (≈ 0.789 µg/mL)
Mycobacterium kansasii [6]
  MIC: 4 µM (≈ 1.58 µg/mL)
Mycobacterium avium [7]
  MIC: 32 µM (≈ 12.6 µg/mL)
Mycobacterium kansasii [8]
  MIC: 4 µM (≈ 1.58 µg/mL)
Mycobacterium kansasii [9]
  MIC: 4 µM (≈ 1.58 µg/mL)
Mycobacterium kansasii [10]
  MIC: 4 µM (≈ 1.58 µg/mL)
[11]
  MIC: 1 µM (≈ 0.395 µg/mL)
[12]
  selectivity ratio at 504 h: 5.52

## O=C(Nc1ccc(Br)cc1)c1cc(Br)c(Cl)cc1O
Mycobacterium kansasii [1]
  MIC: 8 µM (≈ 3.24 µg/mL)
[2]
  IC50 at 24 h: 10.8 µM
Mycobacterium avium [3]
  MIC: 32 µM (≈ 13 µg/mL)
Mycobacterium kansasii [4]
  MIC: 8 µM (≈ 3.24 µg/mL)
[5]
  MIC: 4 µM (≈ 1.62 µg/mL)
Mycobacterium kansasii [6]
  MIC: 4 µM (≈ 1.62 µg/mL)
Mycobacterium avium [7]
  MIC: 32 µM (≈ 13 µg/mL)
Mycobacterium kansasii [8]
  MIC: 8 µM (≈ 3.24 µg/mL)
Mycobacterium kansasii [9]
  MIC: 8 µM (≈ 3.24 µg/mL)
Mycobacterium kansasii [10]
  MIC: 8 µM (≈ 3.24 µg/mL)
[11]
  MIC: 2 µM (≈ 0.811 µg/mL)
[12]
  selectivity ratio at 504 h: 2.71

## O=C(Nc1ccc(Cl)c(Cl)c1)c1cc(Cl)c(Cl)cc1O
Mycobacterium kansasii [1]
  MIC: 8 µM (≈ 2.81 µg/mL)
[2]
  IC50 at 24 h: 12.4 µM
Mycobacterium avium [3]
  MIC: 62.5 µM (≈ 21.9 µg/mL)
Mycobacterium kansasii [4]
  MIC: 8 µM (≈ 2.81 µg/mL)
[5]
  MIC: 2 µM (≈ 0.702 µg/mL)
Mycobacterium kansasii [6]
  MIC: 4 µM (≈ 1.4 µg/mL)
Mycobacterium avium [7]
  MIC: 62.5 µM (≈ 21.9 µg/mL)
Mycobacterium kansasii [8]
  MIC: 8 µM (≈ 2.81 µg/mL)
Mycobacterium kansasii [9]
  MIC: 8 µM (≈ 2.81 µg/mL)
Mycobacterium kansasii [10]
  MIC: 8 µM (≈ 2.81 µg/mL)
[11]
  MIC: 2 µM (≈ 0.702 µg/mL)
[12]
  selectivity ratio at 504 h: 6.21

## O=C(Nc1ccc(C(F)(F)F)cc1)c1cc(Cl)c(Cl)cc1O
Mycobacterium kansasii [1]
  MIC: 4 µM (≈ 1.4 µg/mL)
[2]
  IC50 at 24 h: 9.87 µM
Mycobacterium avium [3]
  MIC: 62.5 µM (≈ 21.9 µg/mL)
Mycobacterium kansasii [4]
  MIC: 8 µM (≈ 2.8 µg/mL)
[5]
  MIC: 2 µM (≈ 0.7 µg/mL)
Mycobacterium kansasii [6]
  MIC: 4 µM (≈ 1.4 µg/mL)
Mycobacterium avium [7]
  MIC: 62.5 µM (≈ 21.9 µg/mL)
Mycobacterium kansasii [8]
  MIC: 8 µM (≈ 2.8 µg/mL)
Mycobacterium kansasii [9]
  MIC: 8 µM (≈ 2.8 µg/mL)
Mycobacterium kansasii [10]
  MIC: 8 µM (≈ 2.8 µg/mL)
[11]
  MIC: 2 µM (≈ 0.7 µg/mL)
[12]
  selectivity ratio at 504 h: 4.94

## O=C(Nc1cc(C(F)(F)F)cc(C(F)(F)F)c1)c1cc(Cl)c(Cl)cc1O
Mycobacterium kansasii [1]
  MIC: 8 µM (≈ 3.34 µg/mL)
[2]
  IC50 at 24 h: 4.86 µM
Mycobacterium avium [3]
  MIC: 32 µM (≈ 13.4 µg/mL)
Mycobacterium kansasii [4]
  MIC: 8 µM (≈ 3.34 µg/mL)
[5]
  MIC: 2 µM (≈ 0.836 µg/mL)
Mycobacterium kansasii [6]
  MIC: 8 µM (≈ 3.34 µg/mL)
Mycobacterium avium [7]
  MIC: 32 µM (≈ 13.4 µg/mL)
Mycobacterium kansasii [8]
  MIC: 16 µM (≈ 6.69 µg/mL)
Mycobacterium kansasii [9]
  MIC: 16 µM (≈ 6.69 µg/mL)
Mycobacterium kansasii [10]
  MIC: 16 µM (≈ 6.69 µg/mL)
[11]
  MIC: 2 µM (≈ 0.836 µg/mL)
[12]
  selectivity ratio at 504 h: 2.43

## O=C(Nc1ccc(Br)cc1)c1cc(Br)ccc1O [DIBROMSALAN]
Mycobacterium kansasii [1]
  MIC: 8 µM (≈ 2.97 µg/mL)
[2]
  IC50 at 24 h: 23.6 µM
Mycobacterium avium [3]
  MIC: 16 µM (≈ 5.94 µg/mL)
Mycobacterium kansasii [4]
  MIC: 8 µM (≈ 2.97 µg/mL)
[5]
  MIC: 4 µM (≈ 1.48 µg/mL)
Mycobacterium kansasii [6]
  MIC: 4 µM (≈ 1.48 µg/mL)
Mycobacterium avium [7]
  MIC: 16 µM (≈ 5.94 µg/mL)
Mycobacterium kansasii [8]
  MIC: 8 µM (≈ 2.97 µg/mL)
Mycobacterium kansasii [9]
  MIC: 8 µM (≈ 2.97 µg/mL)
Mycobacterium kansasii [10]
  MIC: 8 µM (≈ 2.97 µg/mL)
[11]
  MIC: 4 µM (≈ 1.48 µg/mL)
[12]
  selectivity ratio at 504 h: 5.9

## O=C(Nc1cc(C(F)(F)F)cc(C(F)(F)F)c1)c1cc(Cl)ccc1O [IMD-0354]
Mycobacterium kansasii [1]
  MIC: 8 µM (≈ 3.07 µg/mL)
[2]
  IC50 at 24 h: 10.2 µM
Mycobacterium avium [3]
  MIC: 32 µM (≈ 12.3 µg/mL)
Mycobacterium kansasii [4]
  MIC: 16 µM (≈ 6.14 µg/mL)
[5]
  MIC: 8 µM (≈ 3.07 µg/mL)
Mycobacterium kansasii [6]
  MIC: 8 µM (≈ 3.07 µg/mL)
Mycobacterium avium [7]
  MIC: 32 µM (≈ 12.3 µg/mL)
Mycobacterium kansasii [8]
  MIC: 16 µM (≈ 6.14 µg/mL)
Mycobacterium kansasii [9]
  MIC: 16 µM (≈ 6.14 µg/mL)
Mycobacterium kansasii [10]
  MIC: 16 µM (≈ 6.14 µg/mL)
[11]
  MIC: 4 µM (≈ 1.53 µg/mL)
[12]
  selectivity ratio at 504 h: 1.27
